pIC50: −log10 of the molar value. In brackets after ≈: the same amount, converted by molar mass.
Assays:
Micrococcus luteus [1] = assay: Antimicrobial activity against Micrococcus luteus at 200 ug after 24 hrs by agar disc diffusion method; type: functional; settings: read-out: DIZ
Pseudomonas aeruginosa [2] = assay: Antimicrobial activity against Pseudomonas aeruginosa at 200 ug after 24 hrs by agar disc diffusion method; type: functional; settings: read-out: DIZ
Pseudomonas aeruginosa [3] = assay: Antimicrobial activity against Pseudomonas aeruginosa after 24 hrs by micro-dilution susceptibility method; type: functional
Method in brief: (§1)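 Broth microdilution in Müller-Hinton broth against S. aureus IFO 3060, B. subtilis IFO 3007, E. coli IFO 3301 and P. aeruginosa IFO 3448. These are the same standard strains used in the disc-diffusion primary screen. Compounds were solubilized in DMSO. MIC recorded as the minimal inhibitory concentration.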

Dihydrofolate reductase = biological target: T1, Dihydrofolate reductase (Bos taurus, UniProt P00376); assay: Inhibition of bovine DHFR after 2 mins by spectrophotometry
T1 sequence (P00376 whole entry): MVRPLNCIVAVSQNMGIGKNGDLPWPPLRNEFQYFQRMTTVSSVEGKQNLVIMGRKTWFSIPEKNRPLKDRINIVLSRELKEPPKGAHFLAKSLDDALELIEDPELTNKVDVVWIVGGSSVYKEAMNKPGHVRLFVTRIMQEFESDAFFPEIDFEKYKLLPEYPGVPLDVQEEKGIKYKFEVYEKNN

Bacillus subtilis [4] = assay: Antimicrobial activity against Bacillus subtilis after 24 hrs by micro-dilution susceptibility method; type: functional; method in brief: as §1
Micrococcus luteus [5] = assay: Antimicrobial activity against Micrococcus luteus after 24 hrs by micro-dilution susceptibility method; type: functional
Method in brief: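 MIC by broth microdilution in Müller-Hinton broth against M. luteus IFO 3232, the same strain used in the disc-diffusion primary screen.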

Bacillus subtilis [6] = assay: Antimicrobial activity against Bacillus subtilis at 200 ug after 24 hrs by agar disc diffusion method; type: functional; settings: read-out: DIZ
Staphylococcus aureus [7] = assay: Antimicrobial activity against Staphylococcus aureus at 200 ug after 24 hrs by agar disc diffusion method; type: functional; settings: read-out: DIZ
Staphylococcus aureus [8] = assay: Antimicrobial activity against Staphylococcus aureus after 24 hrs by micro-dilution susceptibility method; type: functional; method in brief: as §1
Escherichia coli [9] = assay: Antimicrobial activity against Escherichia coli after 24 hrs by micro-dilution susceptibility method
Escherichia coli [10] = assay: Antimicrobial activity against Escherichia coli at 200 ug after 24 hrs by agar disc diffusion method; type: functional; settings: read-out: DIZ
UACC-62 = assay: Cytotoxicity against human UACC62 cells at 10 uM after 48 hrs by coulter counter analysis; type: functional; settings: UACC-62, 48 h, read-out: GI
UO-31 = assay: Cytotoxicity against human UO31 cells at 10 uM after 48 hrs by coulter counter analysis; type: functional; settings: UO-31, 48 h, read-out: GI
NCI-H226 = assay: Cytotoxicity against human NCI-H226 cells at 10 uM after 48 hrs by coulter counter analysis; type: functional; settings: NCI-H226, 48 h, read-out: GI
Hs-578T = assay: Cytotoxicity against human Hs578T cells at 10 uM after 48 hrs by coulter counter analysis; type: functional; settings: read-out: GI
OVCAR-4 = assay: Cytotoxicity against human OVCAR4 cells at 10 uM after 48 hrs by coulter counter analysis; type: functional; settings: OVCAR-4, 48 h, read-out: GI
LOX IMVI = assay: Cytotoxicity against human LOXIMVI cells at 10 uM after 48 hrs by coulter counter analysis; type: functional; settings: read-out: GI
SF-295 = assay: Cytotoxicity against human SF295 cells at 10 uM after 48 hrs by coulter counter analysis; type: functional; settings: SF-295, 48 h, read-out: GI
[11] = Cytotoxicity against human EKVX cells at 10 uM after 48 hrs by coulter counter analysis; type: functional; settings: read-out: GI
SNB-75 = assay: Cytotoxicity against human SNB75 cells at 10 uM after 48 hrs by coulter counter analysis; type: functional; settings: SNB-75, 48 h, read-out: GI
CAKI-1 = assay: Cytotoxicity against human Caki1 cells at 10 uM after 48 hrs by coulter counter analysis; type: functional; settings: CAKI-1, 48 h, read-out: GI
HL-60(TB) = assay: Cytotoxicity against human HL-60(TB) cells at 10 uM after 48 hrs by coulter counter analysis; type: functional; settings: HL-60, 48 h, read-out: GI
T47D = assay: Cytotoxicity against human T47D cells at 10 uM after 48 hrs by coulter counter analysis; type: functional; settings: read-out: GI
NCI-H522 = assay: Cytotoxicity against human NCI-H522 cells at 10 uM after 48 hrs by coulter counter analysis; type: functional; settings: NCI-H522, 48 h, read-out: GI
SNB-19 = assay: Cytotoxicity against human SNB19 cells at 10 uM after 48 hrs by coulter counter analysis; type: functional; settings: SNB-19, 48 h, read-out: GI
NCI-H23 = assay: Cytotoxicity against human NCI-H23 cells at 10 uM after 48 hrs by coulter counter analysis; type: functional; settings: NCI-H23, 48 h, read-out: GI
CCRF-CEM = assay: Cytotoxicity against human CCRF-CEM cells at 10 uM after 48 hrs by coulter counter analysis; type: functional; settings: read-out: GI
A549 = assay: Cytotoxicity against human A549/ATCC cells at 10 uM after 48 hrs by coulter counter analysis; type: functional; settings: A549, 48 h, read-out: GI
SN12C = assay: Cytotoxicity against human SN12C cells at 10 uM after 48 hrs by coulter counter analysis; type: functional; settings: read-out: GI
SR = assay: Cytotoxicity against human SR cells at 10 uM after 48 hrs by coulter counter analysis; type: functional; settings: read-out: GI
MOLT-4 = assay: Cytotoxicity against human MOLT4 cells at 10 uM after 48 hrs by coulter counter analysis; type: functional; settings: MOLT-4, 48 h, read-out: GI
PC-3 = assay: Cytotoxicity against human PC3 cells at 10 uM after 48 hrs by coulter counter analysis; type: functional; settings: PC-3, 48 h, read-out: GI
MDA-MB-435 = assay: Cytotoxicity against human MDA-MB-435 cells at 10 uM after 48 hrs by coulter counter analysis; type: functional; settings: MDA-MB-435, 48 h, read-out: GI
MDA-MB-231 = assay: Cytotoxicity against human MDA-MB-231 cells at 10 uM after 48 hrs by coulter counter analysis; type: functional; settings: MDA-MB-231, 48 h, read-out: GI
RPMI-8226 = assay: Cytotoxicity against human RPMI8226 cells at 10 uM after 48 hrs by coulter counter analysis; type: functional; settings: RPMI-8226, 48 h, read-out: GI
MCF7 = assay: Cytotoxicity against human MCF7 cells at 10 uM after 48 hrs by coulter counter analysis; type: functional; settings: MCF7, 48 h, read-out: GI
SK-MEL-5 = assay: Cytotoxicity against human SK-MEL-5 cells at 10 uM after 48 hrs by coulter counter analysis; type: functional; settings: SK-MEL-5, 48 h, read-out: GI
A498 = assay: Cytotoxicity against human A498 cells at 10 uM after 48 hrs by coulter counter analysis; type: functional; settings: A498, 48 h, read-out: GI
IGROV-1 = assay: Cytotoxicity against human IGROV1 cells at 10 uM after 48 hrs by coulter counter analysis; type: functional; settings: IGROV-1, 48 h, read-out: GI
RXF 393 = assay: Cytotoxicity against human RXF393 cells at 10 uM after 48 hrs by coulter counter analysis; type: functional; settings: RXF 393, 48 h, read-out: GI
[12] = Cytotoxicity against human NCI-ADR-RES cells at 10 uM after 48 hrs by coulter counter analysis; type: functional; settings: read-out: GI
Malme-3M = assay: Cytotoxicity against human MALME-3M cells at 10 uM after 48 hrs by coulter counter analysis; type: functional; settings: read-out: GI
Escherichia coli [13] = assay: Antimicrobial activity against Escherichia coli at 100 ug after 24 hrs by agar disc diffusion method; type: functional; settings: read-out: DIZ
Micrococcus luteus [14] = assay: Antimicrobial activity against Micrococcus luteus at 100 ug after 24 hrs by agar disc diffusion method; type: functional; settings: read-out: DIZ
Method in brief: (§2)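 Agar disc diffusion on Müller-Hinton agar. Sterile 8 mm filter-paper discs were moistened with the compound in DMSO. Strains were B. subtilis IFO 3007 and M. luteus IFO 3232. Plates were incubated at 37 °C, and growth-inhibition zone diameters were measured in mm after 24 h. DMSO served as the solvent control.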

Staphylococcus aureus [15] = assay: Antimicrobial activity against Staphylococcus aureus at 100 ug after 24 hrs by agar disc diffusion method; type: functional; settings: read-out: DIZ
Bacillus subtilis [16] = assay: Antimicrobial activity against Bacillus subtilis at 100 ug after 24 hrs by agar disc diffusion method; type: functional; settings: read-out: DIZ; method in brief: as §2
Pseudomonas aeruginosa [17] = assay: Antimicrobial activity against Pseudomonas aeruginosa at 100 ug after 24 hrs by agar disc diffusion method; type: functional; settings: read-out: DIZ

CCOC(=O)c1nc(N)sc1Sc1nc2ccc(C)cc2c(=O)n1Cc1ccccc1
zone of inhibition at 200 µg/disc (Micrococcus luteus [1]): 20 mm | zone of inhibition at 200 µg/disc (Pseudomonas aeruginosa [2]): 18 mm | MIC (Pseudomonas aeruginosa [3]): 4 µg/mL (≈ 8.84 µM) | pIC50 (Dihydrofolate reductase): 5.40 | MIC (Bacillus subtilis [4]): 2 µg/mL (≈ 4.42 µM) | MIC (Micrococcus luteus [5]): 4 µg/mL (≈ 8.84 µM) | zone of inhibition at 200 µg/disc (Bacillus subtilis [6]): 26 mm | zone of inhibition at 200 µg/disc (Staphylococcus aureus [7]): 24 mm | MIC (Staphylococcus aureus [8]): 2 µg/mL (≈ 4.42 µM) | MIC (Escherichia coli [9]): 2 µg/mL (≈ 4.42 µM) | zone of inhibition at 200 µg/disc (Escherichia coli [10]): 24 mm

COc1cc2nc(Sc3cnc(N)s3)n(-c3ccccc3)c(=O)c2cc1OC
zone of inhibition at 200 µg/disc (Micrococcus luteus [1]): 16 mm | inhibition of growth at 10 µM (UACC-62): < 10% | inhibition of growth at 10 µM (UO-31): 22.2% | zone of inhibition at 200 µg/disc (Pseudomonas aeruginosa [2]): 14 mm | inhibition of growth at 10 µM (NCI-H226): < 10% | inhibition of growth at 10 µM (Hs-578T): < 10% | inhibition of growth at 10 µM (OVCAR-4): < 10% | inhibition of growth at 10 µM (LOX IMVI): < 10% | inhibition of growth at 10 µM (SF-295): < 10% | inhibition of growth at 10 µM [11]: 12.7% | inhibition of growth at 10 µM (SNB-75): < 10% | inhibition of growth at 10 µM (CAKI-1): 17.8% | pIC50 (Dihydrofolate reductase): 6.30 | MIC (Bacillus subtilis [4]): 4 µg/mL (≈ 9.7 µM) | inhibition of growth at 10 µM (HL-60(TB)): < 10% | inhibition of growth at 10 µM (T47D): < 10% | inhibition of growth at 10 µM (NCI-H522): < 10% | inhibition of growth at 10 µM (SNB-19): < 10% | inhibition of growth at 10 µM (NCI-H23): < 10% | inhibition of growth at 10 µM (CCRF-CEM): < 10% | MIC (Micrococcus luteus [5]): 4 µg/mL (≈ 9.7 µM) | inhibition of growth at 10 µM (A549): < 10% | inhibition of growth at 10 µM (SN12C): < 10% | zone of inhibition at 200 µg/disc (Bacillus subtilis [6]): 20 mm | zone of inhibition at 200 µg/disc (Staphylococcus aureus [7]): 18 mm | MIC (Staphylococcus aureus [8]): 8 µg/mL (≈ 19.4 µM) | inhibition of growth at 10 µM (SR): 14.8% | inhibition of growth at 10 µM (MOLT-4): < 10% | MIC (Escherichia coli [9]): 4 µg/mL (≈ 9.7 µM) | inhibition of growth at 10 µM (PC-3): 12% | inhibition of growth at 10 µM (MDA-MB-435): < 10% | inhibition of growth at 10 µM (MDA-MB-231): 18.6% | inhibition of growth at 10 µM (RPMI-8226): 12.5% | inhibition of growth at 10 µM (MCF7): < 10% | inhibition of growth at 10 µM (SK-MEL-5): < 10% | zone of inhibition at 200 µg/disc (Escherichia coli [10]): 18 mm | inhibition of growth at 10 µM (A498): < 10% | inhibition of growth at 10 µM (IGROV-1): 13% | inhibition of growth at 10 µM (RXF 393): < 10% | inhibition of growth at 10 µM [12]: < 10% | inhibition of growth at 10 µM (Malme-3M): < 10%

CC(=O)NS(=O)(=O)c1ccc(N)cc1 [SULFACETAMIDE]
MIC (Pseudomonas aeruginosa [3]): 2 µg/mL (≈ 9.34 µM) | MIC (Bacillus subtilis [4]): 2 µg/mL (≈ 9.34 µM) | MIC (Micrococcus luteus [5]): 2 µg/mL (≈ 9.34 µM) | zone of inhibition at 100 µg/disc (Escherichia coli [13]): 28 mm | zone of inhibition at 100 µg/disc (Micrococcus luteus [14]): 18 mm | MIC (Staphylococcus aureus [8]): 2 µg/mL (≈ 9.34 µM) | MIC (Escherichia coli [9]): 1 µg/mL (≈ 4.67 µM) | zone of inhibition at 100 µg/disc (Staphylococcus aureus [15]): 20 mm | zone of inhibition at 100 µg/disc (Bacillus subtilis [16]): 22 mm | zone of inhibition at 100 µg/disc (Pseudomonas aeruginosa [17]): 25 mm

— ChEMBL document CHEMBL2375290, “Nonclassical antifolates, part 3: synthesis, biological evaluation and molecular modeling study of some new 2-heteroarylthio-quinazolin-4-ones” (Eur J Med Chem, 2013)
